KCNK9 block: inhibitors of human KCNK9 two-pore domain potassium channel; HEK293 KCNK9, FluxOR thallium flux fluorescence; hits give low values; B-score at 10 µM; hit rate 1.2% among 310,000; AID 488922;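 active means ratio B-score over 3 SD below the library mean, with starting fluorescence within 5 SD of its mean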;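 further: negative B-score means less thallium flux so channel inhibition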
Target sequence (Q9NPC2 whole entry, looked up, the tested form may be a part): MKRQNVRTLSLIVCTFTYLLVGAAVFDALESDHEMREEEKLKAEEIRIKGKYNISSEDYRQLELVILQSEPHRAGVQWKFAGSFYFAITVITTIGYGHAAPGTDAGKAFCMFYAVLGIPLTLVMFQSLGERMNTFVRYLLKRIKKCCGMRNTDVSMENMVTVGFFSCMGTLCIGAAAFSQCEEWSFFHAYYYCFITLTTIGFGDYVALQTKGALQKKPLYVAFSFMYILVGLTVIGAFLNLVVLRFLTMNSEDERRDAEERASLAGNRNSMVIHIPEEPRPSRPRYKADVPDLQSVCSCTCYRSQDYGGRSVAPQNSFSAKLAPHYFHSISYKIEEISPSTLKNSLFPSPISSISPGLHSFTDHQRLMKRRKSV
KCNQ1 act: potentiators or activators of human KCNQ1 potassium channel | P51787 | CHO-K1 KCNQ1, thallium flux FluxOR fluorescence; hits give high values | B-score at 10 µM | hit rate 0.35% among 310,000 | AID 2648;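 active means fluorescence ratio B-score, a plate-corrected score, at least three library SD, with initial intensity B-score within 5 SD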
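System: CHO-K1 cells stably expressing KCNQ1 / Medium: assay buffer for compound exposure, DMSO matched across wells / Reagent: thallium- and potassium-containing depolarizing buffer / Compound: one concentration, matched DMSO / Incubation: 20 min compound pretreatment at room temperature / Measured by: kinetic FluxOR fluorescence, 10 s baseline plus 110 s post-stimulus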
hERG rescue: compounds protecting human hERG from proarrhythmic drug block; Q12809; CHO-hERG, FluxOR thallium flux, dofetilide IC70 present; activation (rescue from dofetilide block), less the hit threshold, % at 10 µM; hit rate 0.51% among 310,000; AID 1511;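 active means activation above the mean of controls blocked by dofetilide plus 5 SD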;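 further: thallium influx through hERG after potassium depolarization seen as dye fluorescence rise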
KCNQ1 block: blocks the human KCNQ1 potassium channel. B-score at 10 µM. hit rate 1.3% among 310,000. AID 2642. P51787. CHO-K1 KCNQ1, FluxOR thallium flux fluorescence; hits give high values;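 active means compounds whose thallium flux B-score, printed positive for inhibition, exceeds three library SD while starting fluorescence stays within three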;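 further: channel opened by potassium depolarization with thallium stimulus after 20 min compound exposure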
KCNK3 inh: human KCNK3 channel inhibition, primary screen | CHO-KCNK3 thallium flux, FluxOR fluorescence; hits give low values | O14649 | hit rate 0.84% among 340,000 | B-score at 10 µM;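 active means B-score under library mean minus 4 SD, starting fluorescence ratio at most library mean plus 5 SD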;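 further: more negative B-score means stronger inhibition of thallium flux through KCNK3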
KCC2 mod: modulates chloride dependent transport by human KCC2. Q9H2X9. KCC2 cells, thallium flux FluoZin-2 fluorescence. B-score of Tl+ flux slope (higher = more flux/activation; lower = inhibition) at 10 µM. hit rate 2.2% among 190,000. AID 1456;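 active means thallium flux slope and its plate-corrected score both differing from the plate sample mean at a set confidence after two filtering rounds, in either direction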;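 further: slope of fluorescence scaled to starting intensity during 10 to 20 s after thallium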
KCNK9 block conf: human KCNK9 inhibitor confirmation; shares compounds with KCNK9 block; HEK293 KCNK9 cells, FluxOR thallium flux fluorescence; inhibition, % at 10 µM; hit rate 43% among 4,900; AID 492992;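 active means thallium signal inhibited by more than 5 SD of the compound-free buffer control wells, on both duplicate plates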
Kir21 sel: selectivity of KCNK9 modulators against mouse Kir2.1 | shares compounds with KCNK9 block | Kir2.1 cells, FluxOR thallium flux fluorescence | inhibition, % at 10 µM | hit rate 4% among 4,900;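 active means thallium signal drop more than 5 SD beyond the mean of the no-compound control wells, seen in both duplicate plates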;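 further: signal is fluorescence rise after thallium addition divided by baseline fluorescence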
HEK293 Tl ctr: non-induced cell nonspecific activity of KCNK9 modulators; hit rate 40% among 4,900; shares compounds with KCNK9 block; non-induced KCNK9-HEK293, FluxOR thallium flux; inhibition, % at 10 µM; AID 492997;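 active means thallium signal drop beyond 5 SD of the untreated control mean, on both duplicate plates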
Hits are given with their value; – = inactive; · = not tested or not shown. In the library only some 4.1% were active in any assay of this set; here they are far more common.

SMILES	KCNK9 block	KCNQ1 act	hERG rescue	KCNQ1 block	KCNK3 inh	KCC2 mod	KCNK9 block conf	Kir21 sel	HEK293 Tl ctr
CC(c1ccccc1)n1c(-c2ccc(C(C)(C)C)cc2)n[nH]c1=S (stereo not drawn)	–	–	–	–	–	·	·	·	·
CC(C)c1ccc2c(c1)[C@H]1OCC[C@H]1[C@@H](c1cccs1)N2	–	–	–	–	–	–	·	·	·
CCCCC(CC)C(=O)Nc1ccc(S(=O)(=O)N2CCCC2)cc1 (stereo not drawn)	–	–	–	–	–	·	·	·	·
N#CC1=C(SCC(=O)Nc2ccc(C(=O)O)cc2)NC(=O)CC1c1ccco1 (stereo not drawn)	–	–	–	–	–	–	·	·	·
COc1ccccc1C1CCN(C(=O)c2cnn(-c3ccccc3)c2C)CC1	–	–	–	–	–	–	–	–	–
NC(=S)n1[nH]c(-c2ccc([N+](=O)[O-])cc2)c(N=Nc2cccc(Cl)c2)c1=O	–	8	–	–	–	5.8	–	–	–
Cc1ccc(Nc2nc3nonc3[nH]c2=O)cc1C	–	–	–	–	–	–	·	·	·
CC1CCN(C(=O)c2ccc(CNS(=O)(=O)c3ccc(C(C)(C)C)cc3)cc2)CC1	·	·	·	·	–	·	·	·	·
CCCCSc1cnn(-c2ccccc2)c(=O)c1SCCCC	-9.9	–	–	6	–	–	52%	–	48%
COc1ccc(N2CCN(C(=O)CC34CC5CC(CC(C5)C3)C4)CC2)c([N+](=O)[O-])c1	-12	–	–	–	–	–	66%	–	–
COc1ccc(OC)c(S(=O)(=O)Nc2cccc3c(O)cccc23)c1	–	–	–	–	–	·	·	·	·
Cc1ccc(C(=O)c2ccccc2C(=O)OCC(=O)Nc2ccc(SC(F)F)cc2)cc1	–	–	–	–	–	–	·	·	·
CC(=O)N1CCN(S(=O)(=O)c2cccc(C(=O)Nc3ccccc3N3CCCC3)c2)CC1	–	–	–	–	–	·	·	·	·
CCC(CC)c1nnc(NC(=O)C23CC4CC(CC(NC(C)=O)(C4)C2)C3)s1	–	–	–	–	–	·	·	·	·
CC(C)C(C)NC(=O)COc1ccc(-c2ccccc2)cc1 (stereo not drawn)	-9.86	–	–	–	–	·	34.0%	–	–
O=C(OCC(=O)N1CCCc2ccccc21)c1cccc(C(F)(F)F)c1	–	–	–	–	–	·	–	–	–
Nc1nc(=S)c2[nH]cnc2[nH]1	·	·	·	·	–	·	·	·	·
CC1Cc2ccccc2N1C(=O)c1cc2sccc2n1Cc1ccc(F)cc1 (stereo not drawn)	-9.8	–	–	8	–	–	37%	–	23%
Cc1ccc(S(=O)(=O)N2CCC(=O)N(CCOCc3cccc(C)c3)CC2)cc1	–	–	–	–	–	–	–	–	–
C[C@H](NC(=O)c1cccc([N+](=O)[O-])c1)C(=O)OCC(=O)c1ccccc1Br	·	·	·	·	–	·	·	·	·
Cc1cccc(C(CC(=O)NCCc2ccccc2)c2ccccc2)c1O (stereo not drawn)	–	–	–	–	–	–	·	·	·
CCN(C(=O)Cn1cnc2ccccc2c1=O)C1CCS(=O)(=O)C1 (stereo not drawn)	–	–	–	–	–	·	·	·	·
O=C(/C=C/c1ccccc1Cl)c1ccc(O)cc1	–	–	–	–	–	–	·	·	·
COc1ccc(NC(=O)N(CCc2ccccc2)Cc2cc3c(C)cc(C)cc3[nH]c2=O)cc1	–	–	–	–	–	·	–	–	–
CC(=O)Nc1nnc(-c2ccco2)o1	–	–	–	–	–	–	·	·	·
SMILES	KCNK9 block	KCNQ1 act	hERG rescue	KCNQ1 block	KCNK3 inh	KCC2 mod	KCNK9 block conf	Kir21 sel	HEK293 Tl ctr
CCCCOc1ccccc1Cn1c(=O)oc2ccc(C)cc21	–	–	–	–	–	–	·	·	·
COc1ccccc1/C=C/C(=O)OCC(=O)NCc1ccc2c(c1)OCO2	·	·	·	·	–	·	·	·	·
COc1ccc(C(=O)Nc2oc(-c3ccccc3)c(-c3ccccc3)c2C#N)cc1OC	-9.2	–	–	–	–	·	49%	–	38%
COc1ccc(Cl)cc1S(=O)(=O)N(C)CC(=O)NCc1ccc2c(c1)OCO2	–	–	–	–	–	·	·	·	·
CC(C)CN1CCN(CCCOC(=O)Nc2cccc3ccccc23)CC1C (stereo not drawn)	·	·	·	·	–	·	·	·	·
O=C(/C=C/c1ccccc1)Nc1cccc(C(=O)NCCCCc2ccccc2)c1	·	·	·	·	–	·	·	·	·
CCOC(=O)c1c(C)[nH]c(C(=O)COC(=O)CCNS(=O)(=O)c2ccc(NC(C)=O)cc2)c1C	·	·	·	·	–	·	·	·	·
COc1ccc(NC(=O)c2ccccc2-c2ccccc2C(=O)O)cc1	–	–	–	–	–	·	·	·	·
CN(CC(=O)Nc1c(Cl)cccc1Cl)C(=O)CCCN1C(=O)c2ccccc2C1=O	–	–	–	–	–	–	·	·	·
CC(=O)Nc1c(C(=O)O)ccc(C)c1OCc1ccccc1	·	·	·	·	–	·	·	·	·
COc1ccc(C2CC(=O)CCN2S(=O)(=O)c2ccc(C)cc2)cc1 (stereo not drawn)	·	·	·	·	–	·	·	·	·
COc1ccc(NC(=O)N(C)C[C@H]2Oc3ccc(NS(=O)(=O)c4ccccc4)cc3C(=O)N([C@H](C)CO)C[C@@H]2C)cc1	·	·	·	·	–	·	·	·	·
COc1ccccc1CC(=O)N1CCC(n2nccc2NC(=O)C2CCOC2)CC1 (stereo not drawn)	–	–	–	–	–	·	·	·	·
CCN(CC)S(=O)(=O)c1cccc(C(=O)NC(C(=O)NNC(=O)c2ccccc2F)C(C)C)c1 (stereo not drawn)	·	·	·	·	–	·	·	·	·
CCC(C(=O)Nc1ccc2[nH]ncc2c1)c1ccccc1 (stereo not drawn)	–	–	–	–	–	·	·	·	·
O=C(NCC1CCCO1)c1csc(Nc2cccc3ccccc23)n1 (stereo not drawn)	-9.2	–	–	–	–	–	42%	–	–
Cc1noc(C)c1S(=O)(=O)N1CCN(c2ccc(Cl)cc2)CC1	–	–	–	–	–	·	·	·	·
CCOc1ccc(CCNC(=O)CSCc2ccc(C)cc2)cc1OCC	–	–	–	–	–	–	–	–	–
CCN(c1cccc(C)c1)S(=O)(=O)c1c(C)[nH]c(=O)[nH]c1=O	–	–	–	–	–	·	·	·	·
CCc1ccc(OCC(=O)OC(C)C(=O)Nc2ccc(Cl)cn2)cc1 (stereo not drawn)	·	·	·	·	–	·	·	·	·
O=C(N/N=C/c1cc(Br)cc(Br)c1O)c1cccc(S(=O)(=O)N2CCOCC2)c1	-8.49	–	–	–	–	–	59.0%	–	68.0%
